Data set [1] has as its target T1, Fibroblast growth factor 14 (Homo sapiens) (UniProt Q92915).
T1 sequence (whole entry): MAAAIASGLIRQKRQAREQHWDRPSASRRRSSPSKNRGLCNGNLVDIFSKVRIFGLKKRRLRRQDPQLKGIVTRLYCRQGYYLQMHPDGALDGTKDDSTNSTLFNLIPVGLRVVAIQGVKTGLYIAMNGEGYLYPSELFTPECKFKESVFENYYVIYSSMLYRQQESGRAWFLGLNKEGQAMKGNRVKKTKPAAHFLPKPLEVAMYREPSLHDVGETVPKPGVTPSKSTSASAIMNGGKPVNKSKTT
As to the kind of experiment: Binding affinity to human recombinant FGF14 expressed in Escherichia coli BL21 assessed as assessed as induction of protein denaturation by measuring change in melting temperature at 50 uM by fluorescent dye based thermal shift assay. The note with it: filed as modulator.

Data set [2] addresses T2, Sodium channel protein type 8 subunit alpha (Homo sapiens, UniProt Q9UQD0). The data set can be described thus: Binding affinity to human recombinant Nav1.6 C-terminal domain expressed in Escherichia coli BL21 assessed as assessed as induction of protein denaturation by measuring change in melting temperature at 10 uM by fluorescent dye based thermal shift assay. The note with it: filed as modulator, dose 50.0 µM.
Target sequence in this assay (Q9UQD0 whole entry, looked up, the tested form may be a part): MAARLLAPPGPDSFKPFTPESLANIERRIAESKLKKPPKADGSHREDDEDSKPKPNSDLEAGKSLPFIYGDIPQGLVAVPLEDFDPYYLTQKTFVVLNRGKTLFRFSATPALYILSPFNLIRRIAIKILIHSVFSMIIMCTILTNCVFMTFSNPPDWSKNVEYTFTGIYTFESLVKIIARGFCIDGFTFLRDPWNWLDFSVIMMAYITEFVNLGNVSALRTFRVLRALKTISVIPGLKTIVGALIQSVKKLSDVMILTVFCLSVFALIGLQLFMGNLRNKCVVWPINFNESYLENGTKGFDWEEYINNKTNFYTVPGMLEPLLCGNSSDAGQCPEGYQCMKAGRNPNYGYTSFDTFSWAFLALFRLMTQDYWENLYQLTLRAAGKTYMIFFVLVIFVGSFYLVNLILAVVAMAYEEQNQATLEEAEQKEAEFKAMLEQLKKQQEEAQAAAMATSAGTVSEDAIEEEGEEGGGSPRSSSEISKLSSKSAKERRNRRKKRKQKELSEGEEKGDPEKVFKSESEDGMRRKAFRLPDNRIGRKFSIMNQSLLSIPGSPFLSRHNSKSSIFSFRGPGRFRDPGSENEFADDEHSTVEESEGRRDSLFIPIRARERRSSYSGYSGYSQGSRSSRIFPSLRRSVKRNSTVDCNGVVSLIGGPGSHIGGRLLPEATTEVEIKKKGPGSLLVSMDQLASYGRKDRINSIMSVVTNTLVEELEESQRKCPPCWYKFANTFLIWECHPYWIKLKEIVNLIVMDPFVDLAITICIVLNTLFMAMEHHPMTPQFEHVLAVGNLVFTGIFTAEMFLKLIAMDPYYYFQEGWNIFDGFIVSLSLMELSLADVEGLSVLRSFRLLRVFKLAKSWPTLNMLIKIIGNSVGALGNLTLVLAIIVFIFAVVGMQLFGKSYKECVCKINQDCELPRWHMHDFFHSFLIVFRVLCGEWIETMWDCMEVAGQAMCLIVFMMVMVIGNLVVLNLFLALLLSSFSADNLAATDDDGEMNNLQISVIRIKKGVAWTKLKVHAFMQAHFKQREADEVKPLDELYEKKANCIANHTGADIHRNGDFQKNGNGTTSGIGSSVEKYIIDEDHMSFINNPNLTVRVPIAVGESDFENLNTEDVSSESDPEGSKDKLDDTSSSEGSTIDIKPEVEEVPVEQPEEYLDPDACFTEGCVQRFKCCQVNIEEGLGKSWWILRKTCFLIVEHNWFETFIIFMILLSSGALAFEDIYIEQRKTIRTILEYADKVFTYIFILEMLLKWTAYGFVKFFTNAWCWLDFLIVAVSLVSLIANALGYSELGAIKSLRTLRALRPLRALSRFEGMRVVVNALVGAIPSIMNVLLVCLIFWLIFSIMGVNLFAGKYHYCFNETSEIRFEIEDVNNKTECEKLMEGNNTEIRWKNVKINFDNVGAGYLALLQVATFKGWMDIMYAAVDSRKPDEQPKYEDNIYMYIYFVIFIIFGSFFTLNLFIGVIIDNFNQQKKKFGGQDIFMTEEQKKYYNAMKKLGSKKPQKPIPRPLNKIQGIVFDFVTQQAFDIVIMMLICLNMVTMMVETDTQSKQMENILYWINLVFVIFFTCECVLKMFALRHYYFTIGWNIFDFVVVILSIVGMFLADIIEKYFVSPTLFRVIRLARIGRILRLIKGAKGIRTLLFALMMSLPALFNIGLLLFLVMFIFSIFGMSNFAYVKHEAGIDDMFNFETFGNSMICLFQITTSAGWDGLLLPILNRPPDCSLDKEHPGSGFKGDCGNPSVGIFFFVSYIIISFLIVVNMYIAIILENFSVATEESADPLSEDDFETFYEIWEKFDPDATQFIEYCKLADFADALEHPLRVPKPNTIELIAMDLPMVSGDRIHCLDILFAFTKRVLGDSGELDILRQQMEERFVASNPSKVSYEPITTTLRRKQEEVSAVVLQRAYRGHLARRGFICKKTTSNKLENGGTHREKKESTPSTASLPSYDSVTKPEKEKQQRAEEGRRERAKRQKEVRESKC

For data set [3], the system named is HEK293. As to the kind of experiment: Cytotoxicity against HEK293 cells assessed as reduction in cell viability measured after 18 hrs by celltiter-blue assay. To be noted: human, hek293, 18 h. On the technique in general: Resazurin is reduced to fluorescent resorufin, in cell work by metabolically active cells.
Data set [4] deals with HEK293. The data set can be described thus: Modulation of recombinant human FGF141b (1 to 252 residues)-recombinant human Nav1.6 C-terminal tail (1763 to 1976 residues) protein-protein interaction expressed in HEK293 cells assessed as relative luminescence value at 50 uM measured at 2 mins interval for 20 mins by split-luciferase complementation assay relative to control. The data set is classed as cell-based. The note with it: filed as modulator, time min 2-20. Summed up:
(§1)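 Double-stable HEK293 line expressing CLuc-FGF14 and CD4-Nav1.6-C-tail-NLuc, kept on G418 and puromycin. Cells seeded for 24 h, then given compound for 1 h in serum-free, phenol red-free DMEM/F12 with a final 0.5% DMSO: 50 μM for screening, 0.25–100 μM over eight concentrations for dose-response; n = 4. D-luciferin added and read every 2 min for 20 min at 37 °C. Peak luminescence expressed as percent of per-plate DMSO mean (n = 32). IC50 from four-parameter nonlinear fit. At least 3 experiments.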

In data set [5] the target is T1, Fibroblast growth factor 14 (Homo sapiens). The data set can be described thus: Binding affinity to human recombinant FGF14 expressed in Escherichia coli BL21 assessed as association rate constant by SPR analysis. To be noted: filed as modulator. The method in brief:
(§2)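 Biacore T100 runs with FGF14 (17,896 RU) or Nav1.6 C-tail (6,800 RU) amine-coupled on CM5 at pH 5.5. Compounds at 0.195–200 μM in PBS, 0.005% Tween-20, 2% DMSO; 50 μL/min at 25 °C. 120 s association, 150 s dissociation, DMSO calibration, blank subtraction. Rates from a Langmuir 1:1 fit; KD averages the kinetic and steady-state values. At least duplicate experiments.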

Data set [6] can be described thus: Modulation of recombinant human FGF141b (1 to 252 residues)-recombinant human Nav1.6 C-terminal tail (1763 to 1976 residues) protein-protein interaction expressed in HEK293 cells measured at 2 mins interval for 20 mins by split-luciferase complementation assay. The data set is classed as cell-based. The method in brief:
as §1

Data set [7] has as its target T3, Fibroblast growth factor 14 (Homo sapiens, UniProt Q92915).
T3 sequence (Q92915 whole entry): T1 sequence (whole entry)
As to the kind of experiment: Binding affinity to human recombinant FGF14 expressed in Escherichia coli BL21 assessed as dissociation constant by SPR analysis. The method in brief:
as §2

Data set [8] concerns HEK293. The data set can be described thus: Modulation of recombinant human FGF141b (1 to 252 residues)-recombinant human Nav1.6 C-terminal tail (1763 to 1976 residues) protein-protein interaction expressed in HEK293 cells measured at 2 mins interval for 20 mins by split-luciferase complementation assay relative to control. To be noted: filed as modulator, time min 2-20. The data set is classed as cell-based. Summed up:
as §1

In data set [9] the target is T1, Fibroblast growth factor 14 (Homo sapiens). The data set can be described thus: Binding affinity to human recombinant FGF14 expressed in Escherichia coli BL21 assessed as dissociation rate constant by SPR analysis. The note with it: filed as modulator. The method in brief:
as §2
In general terms: SPR reads the build-up and loss of mass on a sensor chip optically.

In data set [10] the test system is HEK293. As to the kind of experiment: Inhibition of full-length Photinus pyralis luciferase transfected in HEK293 cells at 25 uM incubated for 1 hrs by split-luciferase complementation assay. The data set is classed as cell-based. The method in brief:
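HEK293 cells transfected with full-length Photinus pyralis luciferase, then treated 1 h with 25 μM compound (n = 4) or 0.5% DMSO (n = 32). Luminescence read after D-luciferin addition, as in the LCA, normalized to per-plate DMSO controls. One-way ANOVA with Dunnett's test.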

For data set [11], the target named is T2, Sodium channel protein type 8 subunit alpha. As to the kind of experiment: Binding affinity to human recombinant Nav1.6 C-terminal domain expressed in Escherichia coli BL21 assessed as dissociation constant by SPR analysis. The method in brief:
as §2
Target sequence in this assay (Q9UQD0 whole entry, the tested form may be a part): as the sequence (Q9UQD0 whole entry, looked up, the tested form may be a part) above

Data set [12] shares this target. The data set can be described thus: Binding affinity to human recombinant Nav1.6 C-terminal domain expressed in Escherichia coli BL21 assessed as association rate constant by SPR analysis. To be noted: filed as modulator. The method in brief:
as §2
Target sequence in this assay (Q9UQD0 whole entry, looked up, the tested form may be a part): as above

For data set [13] the target is unchanged. As to the kind of experiment: Binding affinity to human recombinant Nav1.6 C-terminal domain expressed in Escherichia coli BL21 assessed as dissociation rate constant by SPR analysis. The note with it: filed as modulator. Summed up: as §2
Target sequence in this assay (Q9UQD0 whole entry, looked up, the tested form may be a part): as above

Molecules are shown by their SMILES. Active and inactive are the calls of the source. The rule behind the calls is not given here. Residues, ends and D or L forms follow the SMILES beside them. *: point of attachment. Adamantane1carbonyl = O=C(C12CC3CC(CC(C3)C1)C2)*; Pyrrolidide = C1CCN(*)C1; Cbz = O=C(OCc1ccccc1)*; OcHex = C1CCC(O*)CC1; OtBu = CC(C)(C)O*; OAll = C=CCO*; OPr = CCCO* Some results are limits rather than exact numbers.

As for `CC(C)C[C@H](NC(=O)[C@@H]1CCCN1C(=O)OCc1ccccc1)C(=O)N[C@@H](CCC(=O)OC(C)(C)C)C(=O)N[C@H](C(=O)N1CCCC1)C(C)C` (Cbz-PLE(OtBu)V-Pyrrolidide), the shift in melting temperature (ΔTm) in [1] was 3.38 °C; in data set [2], -0.48 °C. For the same molecule, the Activity entry in the data set on HEK293 [3] is “Non-Toxic”; in the data set on HEK293 [4], 14%. Further, the K was 4.61 10^2/M/s in data set [5] and 9.91 10^-4/s in data set [9]. In addition, the IC50 in data set [6] came out at 33.4 µM. Besides, the Kd in data set [7] is 189 µM. Moreover, the Efficacy with HEK293 [8] turned out to be 96.9%. In addition, in the data set on HEK293 [10], the inhibition result is “inactive”.

`CCCOC(=O)[C@@H](NC(=O)[C@H](CCC(=O)OC(C)(C)C)NC(=O)[C@H](CC(C)C)NC(=O)[C@@H]1CCCN1C(=O)C12CC3CC(CC(C3)C1)C2)C(C)C` (Adamantane1carbonyl-PLE(OtBu)V-OPr): the dissociation constant (Kd) in data set [11] amounted to 90.1 µM; in data set [7] it was 11.4 µM. Also, the K in data set [5] was 2.89 10^2/M/s; in data set [9], 2.04 10^-2/s; in data set [12] it was 3.4 10^2/M/s; in data set [13], 4.92 10^-2/s. Also, the half-maximal inhibitory concentration (IC50) in data set [6] turned out to be 22.5 µM. Moreover, the Efficacy in the data set on HEK293 [8] was determined as 83.3%.

`C=CCOC(=O)[C@@H](NC(=O)[C@H](CCC(=O)OC(C)(C)C)NC(=O)[C@H](CC(C)C)NC(=O)[C@@H]1CCCN1C(=O)C12CC3CC(CC(C3)C1)C2)C(C)C` (Adamantane1carbonyl-PLE(OtBu)V-OAll): the ΔTm in [1] is -4.55 °C; in [2] it was 0.04 °C. For the same molecule, the Activity result with HEK293 [3] is “Non-Toxic”; in the data set on HEK293 [4] it was 5%. Also, the dissociation constant (Kd) is over 200 µM in data set [11] and 1.31 µM in data set [7]. For the same molecule, the K in data set [5] is 1.79 10^4/M/s; in data set [9], 9.32 10^-3/s; in [12] it was 6.16 10^6/M/s; in data set [13] it was 2.73 10^-3/s. The IC50 in [6] was found to be 11.5 µM. Further, the Efficacy in the data set with HEK293 [8] came to 95.5%. In addition, in the data set on HEK293 [10], the inhibition result is “inactive”.

Turning to `CC(C)C[C@H](NC(=O)[C@@H]1CCCN1C(=O)C12CC3CC(CC(C3)C1)C2)C(=O)N[C@@H](CCC(=O)OC(C)(C)C)C(=O)N[C@H](C(=O)OC1CCCCC1)C(C)C` (Adamantane1carbonyl-PLE(OtBu)V-OcHex), the ΔTm in [1] was -2.21 °C; in data set [2] it was 0.43 °C. The Activity entry was “Non-Toxic” in the data set on HEK293 [3] and 43.4% with HEK293 [4]. In addition, the Kd in [11] was over 200 µM; in data set [7], 7.02 µM. In addition, the K in [5] was 7.35 10^3/M/s; in data set [9], 1.39 10^-2/s; in data set [12], 7.16 10^5/M/s; in data set [13] it was 1.7 10^-4/s. The IC50 in data set [6] turned out to be 35.3 µM. For the same molecule, in the data set on HEK293 [8], the Efficacy was 69.9%. For the same molecule, the inhibition entry with HEK293 [10] is “inactive”.

Consider `CCOC(=O)[C@@H](NC(=O)[C@H](CCC(=O)OC(C)(C)C)NC(=O)[C@H](CC(C)C)NC(=O)[C@@H]1CCCN1C(=O)C12CC3CC(CC(C3)C1)C2)C(C)C` (Adamantane1carbonyl-PLE(OtBu)V-OEt), for which the Kd in data set [11] was 67.3 µM; in data set [7], 9.47 µM. In addition, the K in data set [5] is 2.17 10^2/M/s; in [9], 2.05 10^-2/s; in [12], 2.64 10^3/M/s; in [13], 1.22 10^-2/s. Also, the IC50 in [6] stood at 13.3 µM. Further, the Efficacy in the data set with HEK293 [8] was 82.3%.

As for `CC(C)C[C@H](NC(=O)[C@@H]1CCCN1C(=O)C12CC3CC(CC(C3)C1)C2)C(=O)N[C@@H](CCC(=O)OC(C)(C)C)C(=O)N[C@H](C(=O)OC(C)(C)C)C(C)C` (Adamantane1carbonyl-PLE(OtBu)V-OtBu), the thermal shift (ΔTm) was -0.89 °C in data set [1] and -0.13 °C in data set [2]. Also, the values for the Activity entry in the data set with HEK293 [3] and in the data set on HEK293 [4] were “Non-Toxic” and 33.6%, respectively. In addition, the Kd is over 200 µM in [11] and 6.94 µM in [7]. Moreover, the K is 1.62 10^3/M/s in data set [5], 5.8 10^-3/s in [9], 8.29 10^5/M/s in data set [12] and 7.94 10^-3/s in data set [13]. In addition, in data set [6], the concentration for half-maximal inhibition (IC50) is 33.9 µM. The Efficacy in the data set with HEK293 [8] was 92.1%. In addition, the inhibition entry in the data set with HEK293 [10] is “inactive”.

The term ΔTm denotes the shift of the melting midpoint relative to a reference. As a reminder, the IC50 is the concentration needed to halve the response being measured. As a reminder, the Kd is the free concentration of one partner at which half of the binding sites on the other are occupied at equilibrium, for simple one-to-one binding.

Values taken from ChEMBL document CHEMBL4699573, “Design, Synthesis, and Pharmacological Evaluation of Analogues Derived from the PLEV Tetrapeptide as Protein-Protein Interaction Modulators of Voltage-Gated Sodium Channel 1.6” (J Med Chem, 2020).
